The source made the active and inactive calls. The calls are words filed in the database; no cut-off is given here.
How the values were obtained:
HeLa [1] = test: Induction of p21 expression in human HeLa cells at 1 uM after 24 hrs by Western blotting; type: functional, cell-based
Summary of the method: (§1)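 HeLa S3 cells were grown in DMEM with 10% heat-inactivated FBS and treated for 24 h. Cells were sonicated in ice-cold pH 7.5 HEPES IP buffer with protease inhibitors. Extracts were separated by SDS-PAGE, blotted to PVDF and probed with anti-p16, anti-p21 and anti-p27 antibodies, with chemiluminescent detection.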

HeLa [2] = test: Induction of p16 expression in human HeLa cells at 1 uM after 24 hrs by Western blotting; type: functional, cell-based; summary of the method: as §1
HeLa [3] = test: Induction of p27 expression in human HeLa cells at 1 uM after 24 hrs by Western blotting; type: functional, cell-based; summary of the method: as §1
[4] = molecular target: T1, Splicing factor 3B subunit 3 (Homo sapiens) (UniProt Q15393); test: Binding affinity to SAP130 in human HeLa cells assessed as inhibition of beta-tubulin mRNA splicing at 100 ng/ml after 6 hrs by RT-PCR analysis; type: cell-based
T1 sequence (whole entry): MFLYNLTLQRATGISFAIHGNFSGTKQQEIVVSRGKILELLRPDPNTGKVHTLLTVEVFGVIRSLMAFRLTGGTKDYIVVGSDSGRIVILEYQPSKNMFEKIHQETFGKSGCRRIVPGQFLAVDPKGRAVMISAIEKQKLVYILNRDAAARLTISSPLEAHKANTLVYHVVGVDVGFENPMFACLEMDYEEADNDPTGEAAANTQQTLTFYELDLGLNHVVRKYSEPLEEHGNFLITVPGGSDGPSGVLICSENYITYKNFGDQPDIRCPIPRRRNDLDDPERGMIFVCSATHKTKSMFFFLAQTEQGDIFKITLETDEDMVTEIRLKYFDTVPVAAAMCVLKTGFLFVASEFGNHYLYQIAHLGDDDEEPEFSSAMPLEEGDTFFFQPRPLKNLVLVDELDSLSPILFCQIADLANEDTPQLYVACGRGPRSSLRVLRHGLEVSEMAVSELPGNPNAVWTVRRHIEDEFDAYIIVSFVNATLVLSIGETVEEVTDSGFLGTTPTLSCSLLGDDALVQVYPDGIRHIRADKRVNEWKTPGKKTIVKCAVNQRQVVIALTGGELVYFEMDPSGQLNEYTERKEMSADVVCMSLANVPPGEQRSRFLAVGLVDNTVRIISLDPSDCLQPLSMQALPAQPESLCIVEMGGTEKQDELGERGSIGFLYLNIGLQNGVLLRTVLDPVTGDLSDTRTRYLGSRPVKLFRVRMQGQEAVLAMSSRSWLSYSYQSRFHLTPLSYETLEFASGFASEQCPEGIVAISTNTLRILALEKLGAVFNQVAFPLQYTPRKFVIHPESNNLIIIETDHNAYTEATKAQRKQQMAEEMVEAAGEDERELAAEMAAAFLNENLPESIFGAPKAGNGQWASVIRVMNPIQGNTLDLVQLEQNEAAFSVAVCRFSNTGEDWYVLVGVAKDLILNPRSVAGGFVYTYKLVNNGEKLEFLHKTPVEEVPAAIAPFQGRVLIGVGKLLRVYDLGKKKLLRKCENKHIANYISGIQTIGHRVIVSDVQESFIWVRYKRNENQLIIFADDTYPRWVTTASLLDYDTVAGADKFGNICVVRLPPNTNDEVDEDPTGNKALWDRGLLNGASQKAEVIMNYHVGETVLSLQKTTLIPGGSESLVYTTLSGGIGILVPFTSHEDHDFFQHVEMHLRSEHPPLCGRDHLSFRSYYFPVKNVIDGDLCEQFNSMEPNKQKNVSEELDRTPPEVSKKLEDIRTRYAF
Summary of the method: (§2)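 HeLa cells treated 6 h with 100 ng ml-1 SSA or methanol. Total RNA isolated with TRIzol and reverse transcribed with M-MLV reverse transcriptase. PCR primers designed to detect intron-containing transcripts.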

HeLa [5] = test: Induction of subcellular localization of SAP155 in SAP155-targeting siRNA-transfected human HeLa cells after 3 days; type: functional, cell-based
HeLa [6] = test: Induction of beta-actin expression in human HeLa cells at 100 ng/ml after 14 hrs by Western blotting; type: functional, cell-based
HEK-293T [7] = test: Induction of intron translation of HA-tagged truncated p27 gene in HEK293T cells at 100 ng/ml for 14 hrs; type: functional, cell-based; conditions: Homo sapiens
Summary of the method: (§3)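 HEK 293T cells transfected (Lipofectamine 2000) with the p27-int-HA reporter. Correct splicing yields p27-Myc; translated intron yields p27*-HA. Cells treated with or without SSA at 100 ng ml-1 for 14 h. Myc- and HA-tagged products detected by western blotting.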

HeLa [8] = test: Induction of truncated p27 expression in SAP130-targeting siRNA-transfected human HeLa cells; type: functional, cell-based
Summary of the method: (§4)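 HeLa cells transfected with siRNA against SAP155, SAP145 or SAP130 using DharmaFECT 1. Knockdown and the truncated p27* form detected by western blotting of cell extracts.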

[9] = molecular target: T1, Splicing factor 3B subunit 3 (Homo sapiens); test: Binding affinity to SAP130 in human HeLa cells assessed as inhibition of p27 pre-mRNA splicing between exon 1 and intron 2 at […] after 12 hrs by RT-PCR analysis; type: cell-based
[10] = molecular target: T1, Splicing factor 3B subunit 3 (Homo sapiens); test: Binding affinity to SAP130 assessed as inhibition of radio labeled IgM pre-mRNA splicing after 1 hr by autoradiography
Summary of the method: (§5)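 32P-labelled, m7G-capped in vitro-transcribed pre-mRNA substrate; beta-globin (exon 1 177 nt, intron 130 nt, exon 2 148 nt) or IgM (exon C3 154 nt, intron 107 nt, exon C4 119 nt). HeLa nuclear extract preincubated with SSA (19, 58, 95, 190 nM) or methanol for 1 h at 4 °C. Splicing then run 90 min at 30 °C in 20 µl. RNA resolved on denaturing urea-PAGE; autoradiography.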

HeLa [11] = test: Induction of truncated p27 expression in SAP155-targeting siRNA-transfected human HeLa cells; type: functional, cell-based; summary of the method: as §4
[12] = molecular target: T1, Splicing factor 3B subunit 3 (Homo sapiens); test: Binding affinity to SAP130 in human HeLa cells assessed as inhibition of FLAG-tagged beta globin splicing at 100 ng/ml after 12 hrs by RT-PCR analysis; type: cell-based
[13] = test system: SF3B1/SF3B2/SF3B3 (Homo sapiens); test: Displacement of Ac-SSA from SF3b SAP155/SAP145/SAP130 complex in human HeLa cells by competition binding assay
[14] = molecular target: T1, Splicing factor 3B subunit 3 (Homo sapiens); test: Binding affinity to SAP130 assessed as inhibition of radio labeled beta-globin pre-mRNA splicing after 1 hr by autoradiography; summary of the method: as §5
[15] = molecular target: T1, Splicing factor 3B subunit 3 (Homo sapiens); test: Binding affinity to SAP130 in human HeLa cells assessed as inhibition of beta-actin mRNA splicing at 100 ng/ml after 6 hrs by RT-PCR analysis; type: cell-based; summary of the method: as §2
HEK-293T [16] = test: Induction of intron translation of Myc-tagged p27 gene in HEK293T cells at 100 ng/ml for 14 hrs by Western blotting; type: functional, cell-based; conditions: Homo sapiens; summary of the method: as §3
HeLa [17] = test: Induction of subcellular localization of poly(A) RNA in human HeLa cells at 100 ng/ml after 3 hrs using digoxigenin-labeled oligo-Dt probe; type: functional, cell-based
Summary of the method: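 HeLa cells treated with SSA (100 ng ml-1, 3 h) or MeOH. Fixed in 3% formaldehyde 15 min; permeabilized with 0.5% Triton X-100 on ice. Hybridized at 42 °C with 3'-digoxigenin oligo-dT in 2× SSC, 20% formamide, 1 mg ml-1 tRNA, 10% dextran sulfate. Washed; detected with anti-digoxigenin then FITC anti-mouse IgG.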

HeLa [18] = test: Induction of subcellular localization of SC35 in human HeLa cells at 100 ng/ml after 3 hrs; type: functional, cell-based
Summary of the method: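 HeLa cells treated with SSA (100 ng ml-1, 3 h) or MeOH. Fixed in 3% formaldehyde, permeabilized with 1% Triton X-100, blocked with 5% FBS-PBS. Stained with anti-SC35 and an Alexa 488 anti-mouse secondary; fluorescence microscopy at 100×.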

[19] = Half life of the compound in culture medium by HPLC analysis; type: physicochemical
[20] = molecular target: T1, Splicing factor 3B subunit 3 (Homo sapiens); test: Binding affinity to SAP130 in human HeLa cells assessed as inhibition of p27 pre-mRNA splicing between exon 1 and exon 2 at […] after 12 hrs by RT-PCR analysis; type: cell-based
[21] = molecular target: Cyclin-dependent kinase 2 (Homo sapiens) (UniProt P24941); test: Induction of CDK2 in HEK293T cells transfected with FLAG-tagged p27 at 190 nM by Western blot analysis; type: cell-based; conditions: HEK-293T
Summary of the method: (§6)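 HEK 293T cells were transfected with pcDNA3.1, FLAG-p27 or FLAG-p27*, or were treated with MeOH, FR901464 (20, 200 nM) or SSA (190 nM). CDK2 was immunoprecipitated and its kinase activity read by autoradiography with histone H1 and (gamma-32P)ATP. Associated proteins were detected by western blotting.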

HeLa [22] = test: Induction of truncated p27 expression in SAP145-targeting siRNA-transfected human HeLa cells; type: functional, cell-based; summary of the method: as §4
[23] = molecular target: T1, Splicing factor 3B subunit 3 (Homo sapiens); test: Binding affinity to SAP130 in human HeLa cells assessed as inhibition of IkappaBalpha pre-mRNA splicing between exon 1 and exon 4 at […] after 12 hrs by RT-PCR analysis; type: cell-based
HeLa [24] = test: Induction of beta-tubulin expression in human HeLa cells at 100 ng/ml after 14 hrs by Western blotting; type: functional, cell-based
[25] = molecular target: Cyclin-dependent kinase 2 (Homo sapiens) (UniProt P24941); test: Induction of CDK2 in HEK293T cells transfected with FLAG-tagged truncated p27 at 190 nM by Western blot analysis; type: cell-based; conditions: HEK-293T; summary of the method: as §6
HeLa [26] = test: Induction of subcellular localization of SAP145 in SAP145-targeting siRNA-transfected human HeLa cells after 3 days; type: functional, cell-based
[27] = molecular target: T1, Splicing factor 3B subunit 3 (Homo sapiens); test: Binding affinity to SAP130 in human HeLa cells assessed as inhibition of p27 mRNA splicing at 100 ng/ml after 6 hrs by RT-PCR analysis; type: cell-based; summary of the method: as §2

## CC(/C=C/C(=O)NO)=C\[C@@H](C)C(=O)c1ccc(N(C)C)cc1
HeLa [1]
  Activity: Active
HeLa [2]
  Activity: Active
HeLa [3]
  Activity: Active

## CO[C@]1(C)C[C@@]2(CO2)[C@H](O)[C@@H](/C=C/C(C)=C/C[C@@H]2O[C@H](C)[C@H](NC(=O)/C=C\[C@H](C)OC(C)=O)C[C@@H]2C)O1
[4]
  inhibition: Active
HeLa [5]
  Activity: Active
HeLa [6]
  Activity: Active
HEK-293T [7]
  Activity: Active
HeLa [8]
  Activity: Active
[9]
  Activity: Active
[10]
  inhibition: Active
HeLa [11]
  Activity: Active
[12]
  Activity: Active
[13]
  Activity: Active
[14]
  Activity: Dose-dependent effect
[15]
  inhibition: Active
HEK-293T [16]
  Activity: Active
HeLa [17]
  Activity: Active
HeLa [18]
  Activity: Active
[19]
  half-life: 6 min
[20]
  Activity: Active
[21]
  Activity: inactive
HeLa [22]
  Activity: Active
[23]
  Activity: Active
HeLa [24]
  Activity: Active
[25]
  Activity: inactive
HeLa [26]
  Activity: Active
[27]
  inhibition: Active

— ChEMBL document CHEMBL1221204, “Spliceostatin A targets SF3b and inhibits both splicing and nuclear retention of pre-mRNA” (Nat Chem Biol, 2007)
